Screening results: PubChem, Broad Institute
Vif imaging: inhibitors of HIV Vif; inhibition, % at 7.49 µM; HEK293T cells, Vif self-association by quenched fluorescence, imaging, 24 h; hit rate 0.35% among 340,000; in the data active = inhibition above about 50%, passing the limit was not always enough; inconclusive = no clear call, values can overlap the other calls; inactive = below about 31%
Wnt act: activators of Wnt/beta-catenin signaling | Wnt/beta-catenin reporter cell assay, activator, plate reader | activation, % at 9.35 µM | hit rate 1.2% among 300,000 | AID 743398; in the data active = activation above about 30%, passing the limit was not always enough; inconclusive = no clear call, values can overlap the other calls;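 note: 0% = neutral control wells and 100% = positive control wells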
esBAF inh: inhibitors of esBAF chromatin remodeling in mouse ES cells | AID 602393 | Bmi1-luciferase knock-in reporter, 24 h; 100% = twice the neutral-well signal | hit rate 2% among 350,000 | reporter increase, % at 12.5 µM; in the data active = activation above about 40%; inconclusive = no clear call, values can overlap the other calls;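 note: 0% = median of the plate's neutral control wells and 100% = double that signal; a rise in the Bmi1 reporter signal indicates esBAF inhibition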
Xi reactivation: X-chromosome reactivation activator; XiGFP mouse fibroblasts, % GFP-positive cells imaging, 3 d; cells co-treated with 5-aza-dC sensitizer; scaled so ellipticine positive control = 100%; activation, % at 7.58 µM; hit rate 0.055% among 360,000; AID 743238;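 active = mean normalized replicate activation at least 10% and every replicate at or above 10%; inconclusive = only one of the two criteria met; inactive = mean below 10% and not all replicates reach 10%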;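 note: 0% = median of on-plate neutral control wells and 100% = ellipticine 6 µM median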
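Material: XiGFP fibroblasts, SV40-immortalized; Buffer or medium: DMEM containing 5-aza-dC; Compound dosing: single point; Times: 3 days compound exposure.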
MITF act: increases MITF-driven TRPM1 promoter luciferase signal; SK-MEL-5 TRPM1-promoter luciferase, 24 h; % of positive control, neutral wells = 0; activation, % at 12.5 µM; hit rate 0.75% among 300,000;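 active = mean activation of at least 80% with every replicate also reaching 80%; inconclusive = mean reaches 80% but some replicate falls short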;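 note: 0% = neutral control wells and 100% = parthenolide positive control wells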
The depositor's hits bear a star. Hits are enriched below; roughly 2.6% of the tested compounds scored in any of these assays.

C[C@H](CO)N1C[C@H](C)[C@@H](CN(C)Cc2ccc(Oc3ccccc3)cc2)Oc2ccc(NS(C)(=O)=O)cc2CC1=O was read as esBAF inh -3 and Xi reactivation 0.
`CC(=O)c1c(C)[nH]c(C(=O)OCC(=O)NCc2cccs2)c1C` gave Vif imaging -2, Wnt act 17, esBAF inh 55*, Xi reactivation 0 and MITF act 19.
`Cc1ccc(OCc2cc(C(=O)NCCn3cccn3)no2)cc1C` gave Vif imaging -5, Wnt act 0, esBAF inh 13, Xi reactivation 0 and MITF act 27.
Screening CNC[C@@H]1Oc2ccc(NC(=O)NC(C)C)cc2C(=O)N([C@H](C)CO)C[C@H]1C returned esBAF inh -4 and Xi reactivation 0.
COc1ccc(CN2[C@H](CO)[C@H]3c4ccccc4N(C(=O)Nc4ccc(F)cc4)C[C@H]32)cc1 was read as esBAF inh 5 and Xi reactivation 1.
For CCn1cnc2cc(NCc3ccc(C)cc3)ccc21 the results were Vif imaging 5, esBAF inh inconclusive and MITF act 119*.
Screening COC(=O)c1ccccc1NC(=O)Nc1cc(C(C)(C)C)on1 returned Vif imaging -9, Wnt act inconclusive, esBAF inh 0, Xi reactivation 0 and MITF act 39.
Cc1ccc(-c2nc(N/N=C/c3ccncc3)c3ccccc3n2)cc1 was read as Wnt act 8, esBAF inh -30 and MITF act 6.
Cc1ccc(/C=N/NC(=O)c2ccco2)cc1 was read as Vif imaging -3, Wnt act 39* and Xi reactivation 0.
Screening c1ccc2nc(-c3ccncc3)ccc2c1 returned Vif imaging 14 and esBAF inh 31.
`O=S(=O)(NCCSc1nnnn1-c1ccccc1)c1cccs1` gave Vif imaging -14, Wnt act 8, esBAF inh 53* and MITF act 14.
Screening O=C(Nc1nc(-c2ccc3c(c2)OCCO3)cs1)c1ccco1 returned Vif imaging -4, Wnt act inconclusive, esBAF inh -3, Xi reactivation 0 and MITF act 54.
`COc1ccc(CC(=O)Nc2ccc(-c3cn4ccc(C)cc4n3)cc2)cc1` gave Vif imaging -17, esBAF inh 58* and MITF act -6.
`C[C@@H]1CN([C@H](C)CO)S(=O)(=O)c2ccc(-c3cccc(C#N)c3)cc2O[C@@H]1CN(C)C(=O)C1CC1` gave esBAF inh -3 and Xi reactivation -1.
`Cc1cc(NC(=O)CSc2nc3ccccc3c(=O)n2CCCC(=O)NCc2ccco2)n[nH]1` gave Vif imaging 51* and esBAF inh 11.
COc1ccc(-c2cc(C(=O)N3CCN(Cc4ccccc4)CC3)no2)cc1OC was read as Vif imaging -5, esBAF inh -4 and MITF act 13.
Screening CCCNC(=O)Nc1ccc2c(c1)OC[C@H](C)N(Cc1ccccc1)C[C@@H](C)[C@@H](OC)CN(C)C2=O returned esBAF inh -4 and Xi reactivation 0.
`Cc1cc(C)n2nc(-c3ccc(F)cc3)cc2n1` gave Wnt act 2, esBAF inh 54* and Xi reactivation 0.
COc1cc(SC)ccc1C(=O)Nc1ccccc1C#N was read as Vif imaging 27, Wnt act 3, esBAF inh 43* and MITF act 27.
`COc1cc(C(=O)N/N=C/c2ccc(OC(=O)c3cccc(C)c3)cc2)ccc1O` gave Vif imaging -1, Wnt act 3, esBAF inh 5, Xi reactivation 0 and MITF act 8.
Screening CCCC[n+]1c(-c2ccc(Cl)cc2Cl)csc1Nc1ccccc1 returned Vif imaging -12, esBAF inh 6, Xi reactivation 0 and MITF act 33.
For Cc1ccnc(NC(=O)COc2ccc3c(c2)CCC3)c1 the results were Vif imaging 7, Wnt act -19, esBAF inh 53*, Xi reactivation 0 and MITF act 42.
